# PubChem BioAssay
# The source made the active and inactive calls.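 The calls were made as follows, unless noted: active = viability at or under a set limit in both replicates, limit being median viability minus 3 SD (cut at about 48% in these data, passing the limit was not always enough); inconclusive = at or under the limit in just one replicate; inactive = at or above the limit in both replicates.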
# Experiments:
# [1] = Her2 expression decrease, cell viability multiplex – SKBR3 breast tumor cells, AlphaScreen, ATP viability, primary screen (AID 461;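 active = Her2 level under about 52% in both replicate screens, with viability over 70% of control, limit read from the data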;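 as to Her2 level: lower value means less Her2 protein in the cells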;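 as to viability: percent of carrier control wells set as 100% viability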); conditions: SKBR3 Her2 protein level, 18-24 h, measured here: SKBR3 viability, ATP luminescence, at 10 µM
# [2] = target: Receptor tyrosine-protein kinase erbB-2 (Homo sapiens) (UniProt P04626); assay: as above; conditions: 18-24 h, at 10 µM, stronger effect = lower value
# Sequence of Receptor tyrosine-protein kinase erbB-2 (Homo sapiens) (P04626 whole entry, looked up): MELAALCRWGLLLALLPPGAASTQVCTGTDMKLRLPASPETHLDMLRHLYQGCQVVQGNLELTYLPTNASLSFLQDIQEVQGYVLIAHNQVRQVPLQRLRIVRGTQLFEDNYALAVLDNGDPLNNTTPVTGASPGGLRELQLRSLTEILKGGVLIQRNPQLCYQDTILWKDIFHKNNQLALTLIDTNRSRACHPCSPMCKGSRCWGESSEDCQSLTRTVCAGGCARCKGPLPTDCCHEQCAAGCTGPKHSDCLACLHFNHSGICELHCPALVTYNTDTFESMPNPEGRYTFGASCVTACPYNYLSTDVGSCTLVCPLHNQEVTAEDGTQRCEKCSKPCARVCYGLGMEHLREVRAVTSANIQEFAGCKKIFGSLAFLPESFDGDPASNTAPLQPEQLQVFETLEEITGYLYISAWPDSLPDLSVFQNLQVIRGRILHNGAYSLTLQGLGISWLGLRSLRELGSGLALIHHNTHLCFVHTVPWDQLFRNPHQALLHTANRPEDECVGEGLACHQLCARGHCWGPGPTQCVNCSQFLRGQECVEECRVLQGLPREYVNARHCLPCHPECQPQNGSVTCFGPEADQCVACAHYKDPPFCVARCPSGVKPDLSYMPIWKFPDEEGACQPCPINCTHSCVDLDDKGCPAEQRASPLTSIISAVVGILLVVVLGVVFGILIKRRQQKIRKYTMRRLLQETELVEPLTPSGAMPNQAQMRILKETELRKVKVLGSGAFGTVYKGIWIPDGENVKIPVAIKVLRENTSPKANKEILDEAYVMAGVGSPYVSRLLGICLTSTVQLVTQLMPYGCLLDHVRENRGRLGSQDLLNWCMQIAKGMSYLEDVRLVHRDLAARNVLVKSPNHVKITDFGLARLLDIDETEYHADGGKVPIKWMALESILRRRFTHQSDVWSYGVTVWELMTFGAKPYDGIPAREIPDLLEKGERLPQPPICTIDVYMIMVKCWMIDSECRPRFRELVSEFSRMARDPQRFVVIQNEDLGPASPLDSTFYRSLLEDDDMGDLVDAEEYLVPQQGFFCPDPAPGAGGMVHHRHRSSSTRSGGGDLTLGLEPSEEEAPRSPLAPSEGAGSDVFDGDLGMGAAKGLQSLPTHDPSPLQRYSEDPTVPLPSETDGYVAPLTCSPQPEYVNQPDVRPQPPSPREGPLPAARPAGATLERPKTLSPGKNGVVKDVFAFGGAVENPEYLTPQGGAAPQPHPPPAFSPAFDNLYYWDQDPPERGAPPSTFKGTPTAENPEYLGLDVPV
# [3] = reduced viability of SK-BR-3 breast cancer cells – cell-based, 24 h, human, pilot screen (AID 572;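 active = viability at or below 10% of carrier control in both of two separate runs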;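 also: compound exposure lasted between 18 and 24 h rather than exactly 24 h; 100% = carrier-treated control wells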); conditions: SK-BR-3 viability, CellTiter-Glo luminescence, at 10 µM, stronger effect = lower value
# [4] = HUVEC growth inhibition – cell-based, human, primary screen (AID 575;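 active = viability at or below 30% in both replicate assays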;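 also: 100% = median of untreated cell wells with 0.1% DMSO on each plate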); conditions: HUVEC proliferation, CellTiter-Glo luminescence, 72 h; at 10 µM; stronger effect = lower value
# In short: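 System – primary HUVEC, no more than 12 passages · Medium – Low-serum (2% FBS) EBM, supplemented · Times – 72 h exposure, 37 °C, 5% CO2, 30 min RT equilibration · Measured by – luminescent ATP assay · Read-out – % viability relative to median vehicle-well signal on each plate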
# [5] = H69AR cell proliferation blockers – human, duplicate replicates, primary screen (AID 580); conditions: H69AR lung tumor cells viability, ATP luminescence, 72 h; at 10 µM; stronger effect = lower value;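 also: 100% = mean luminescence of untreated wells and 0% = no signal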
# [6] = MRP1 drug-resistance reversers in H69AR cells – cell-based, doxorubicin co-treatment, pilot screen (AID 601;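 active = viability loss from added drug above about 55%, and viability with drug at most 40%, in both replicates, limit read from the data, passing the limit was not always enough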); conditions: CellTiter-Glo, 72 h, at 10 µM; for differential viability (reversal): stronger effect = higher value
# [7] = yeast transport mutant growth inhibition pilot in 384-well plates, post-Golgi transport modulator project (AID 636; in the data active = inhibition above about 31%); conditions: absorbance 615 nm, about 18 h, stronger effect = higher value
# [8] = growth suppression of yeast trafficking mutant, preliminary HTS, modulators of trafficking downstream of Golgi apparatus project, 1536-format plate, OD 615 nm (AID 637; in the data active = inhibition above about 30%); conditions: yeast transport mutant growth, absorbance 615 nm, 18 h; stronger effect = higher value
# [9] = H69AR cells + 2 uM doxorubicin, measured here: viability with 2 uM doxorubicin, stronger effect = lower value
# [10] = H69AR cells, compound alone cytotoxicity
SMILES,viability [1] [%],Her2 level [2],viability [3],viability [4],viability [5],differential viability (reversal) ([6]; H69AR cells + 2 uM doxorubicin),"viability [6, 9] [%]","viability [6, 10] [%]",inhibition [7],inhibition [8]
Cc1ccc(S(=O)(=O)NCC2CCC(C(=O)NCCCN3CCOCC3)CC2)cc1 (stereo not given),89.5,93% (inactive),89.5% (inactive),92.7% (inactive),88.6% (inactive),-8.07% (inactive),96.6,88.6,-0.53% (inactive),24.9% (inactive)
Cc1nc(=S)n(-c2ccccc2)[nH]1,104,107% (inactive),104% (inactive),107% (inactive),107% (inactive),2.28% (inactive),105,107,-3.2% (inactive),-9.35% (inactive)
CCOC(=O)c1ccccc1NC(=O)CSc1nnc(COc2ccccc2C)n1C,63,89% (inactive),63% (inactive),82.6% (inactive),78.7% (inactive),5.67% (inactive),73,78.7,-3.08% (inactive),-9.17% (inactive)
CN(C)S(=O)(=O)N1CCN(c2cccc(Cl)c2)CC1,112,101% (inactive),112% (inactive),92% (inactive),91% (inactive),-15% (inactive),106,91,0% (inactive),27% (inactive)
O=C(C(c1ccccc1)c1ccccc1)N1CCN(Cc2ccccn2)CC1,81,112% (inactive),81% (inactive),84.7% (inactive),93.4% (inactive),-0.39% (inactive),93.8,93.4,-1.03% (inactive),-5.83% (inactive)
CCC(C)(C)NC(=O)C(c1ccco1)N(C(=O)Cn1nnc2ccccc21)c1ccc2c(c1)OCO2 (stereo not given),92.5,85% (inactive),92.5% (inactive),78.1% (inactive),105% (inactive),18.9% (inactive),85.9,105,-0.53% (inactive),-1.13% (inactive)
COc1ccc(N2CCN(C(c3cccc(OC)c3OC)c3nnnn3C3CCCC3)CC2)cc1 (stereo not given),88,121% (inactive),88% (inactive),94.4% (inactive),88.5% (inactive),-0.405% (inactive),88.9,88.5,4.61% (inactive),-2.06% (inactive)
CCC(=O)/C=C1\Sc2ccc(OC)cc2N1CCO,120,98% (inactive),120% (inactive),98.6% (inactive),87.8% (inactive),2.07% (inactive),85.7,87.8,-4.21% (inactive),-4.68% (inactive)
O=C(OCC(=O)N1CCc2ccccc21)C1=COCCO1,89.5,90% (inactive),89.5% (inactive),88.4% (inactive),86.1% (inactive),18.2% (inactive),67.9,86.1,-4.94% (inactive),-0.32% (inactive)
COCCNC(=O)C(c1cccc(OC)c1)N(Cc1cccs1)C(=O)Cn1nnc2ccccc21 (stereo not given),110,82% (inactive),110% (inactive),105% (inactive),99.2% (inactive),4.64% (inactive),94.5,99.2,-3.6% (inactive),1.48% (inactive)
CCOc1cc(CN2CCN(C(=O)c3ccco3)CC2)ccc1OC,79.5,102% (inactive),79.5% (inactive),88.7% (inactive),89.5% (inactive),1.51% (inactive),87.9,89.5,-2.69% (inactive),0.83% (inactive)
Nn1c(SCC(=O)Nc2ccc(F)cc2)nnc1-c1cccnc1,90.5,81% (inactive),90.5% (inactive),95.1% (inactive),103% (inactive),7.72% (inactive),95.5,103,-0.26% (inactive),-3.67% (inactive)
Cc1c(NC(=O)CSc2nnc3sc4ccccc4n23)c(=O)n(-c2ccccc2)n1C,94,92.5% (inactive),94% (inactive),106% (inactive),90.4% (inactive),0.76% (inactive),89.6,90.4,0.65% (inactive),-2.79% (inactive)
COc1ccccc1CNC(=O)C1CCCN(S(=O)(=O)c2cnc[nH]2)C1 (stereo not given),94,102% (inactive),94% (inactive),105% (inactive),109% (inactive),16.7% (inactive),92.3,109,1.47% (inactive),-0.98% (inactive)
Cc1ccc(S(=O)(=O)Nc2cc(C(=O)O)ccc2N2CCCCC2)cc1,112,112% (inactive),112% (inactive),101% (inactive),85.6% (inactive),-1.99% (inactive),87.6,85.6,-5.97% (inactive),6.07% (inactive)
CCOC(=O)Cn1nc(-c2ccc(C)cc2)ccc1=O,99,115% (inactive),99% (inactive),94.1% (inactive),100% (inactive),15.4% (inactive),84.6,100,-5.32% (inactive),7.21% (inactive)
